Results taken from ChEMBL document CHEMBL5634186, “Structure-Activity Relationship Study of Biselyngbyolide B Reveals Mitochondrial Fission-Induced Cytotoxicity in Cancer” (ACS Med Chem Lett, 2024).
The source made the active and inactive calls. The calls are words filed in the database; no cut-off is given here.

Assays:
[1] = Cytotoxicity against HEK293 cells assessed as reduction in cell viability incubated for 16 hrs by MTT assay; type: toxicity, cell-based; conditions: human
HCT-116 [2] = assay: Anticancer activity against human HCT-116 cells assessed as inhibition of cell viability incubated for 16 hrs by MTT assay; type: functional, cell-based; conditions: HCT-116, 16 h
HCT-116 [3] = assay: Induction of mitochondrial membrane potential loss in human HCT-116 cells incubated for 16 hrs by mitotracker red staining based confocal microscope analysis; type: functional, cell-based; conditions: dose 0.5-1 µM
Method in brief: (§1)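 HCT116 cells treated 16 h with compound (0.5 or 1 μM where dosed); stained 30 min with MitoTracker Deep Red FM (membrane potential) or CellROX Red FM (ROS); confocal imaging; mean fluorescence intensity quantified from five fields.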

HCT-116 [4] = assay: Induction of ROS generation in human HCT-116 cells incubated for 16 hrs by CellROX Red staining based confocal microscope analysis; type: functional, cell-based; conditions: dose 0.5-1 µM; method in brief: as §1
HCT-116 [5] = assay: Induction of apoptosis in human HCT-116 cells assessed as decrease in cleavage of caspase 3 at 1 uM pretreated with NAC for 1 hr followed by compound addition and measured after 16 hrs by immunoblotting analysis; type: functional, cell-based
Method in brief: (§2)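 HCT116 cells pretreated 1 h with 5 mM NAC, then 1 μM compound 16 h; immunoblot for cleaved caspase 3 and PARP1, β-actin loading control.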

HCT-116 [6] = assay: Induction of apoptosis in human HCT-116 cells assessed as decrease in cleavage of PARP at 1 uM pretreated with NAC for 1 hr followed by compound addition and measured after 16 hrs by immunoblotting analysis; type: functional, cell-based; method in brief: as §2
HCT-116 [7] = assay: Induction of ROS generation in mitochondria of human HCT-116 cells transfected with mito-GFP at 1 uM incubated for 16 hrs by CellROX Red staining based confocal microscope analysis; type: functional, cell-based
Method in brief: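 HCT116 cells transfected with CellLight Mitochondria-GFP, treated 1 μM for 16 h, stained with CellROX Red FM 30 min; confocal imaging; colocalization of GFP and CellROX Red intensities quantified.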

HCT-116 [8] = assay: Induction of ROS generation in mitochondria of human HCT-116 cells at 1 uM preincubated with MitoTEMPO for 1 hr followed by compound addition and measured after 16 hrs by MitoSOX Red staining based confocal microscope analysis; type: functional, cell-based
Method in brief: (§3)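 HCT116 cells pretreated 1 h with 10 μM MitoTEMPO, then compound 1 μM for 16 h. Mitochondrial superoxide by MitoSOX Red confocal imaging, intensity quantified; cytotoxicity by LIVE/DEAD kit (Calcein-AM live, EthD-1 dead), percentage dead cells quantified.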

HCT-116 [9] = assay: Induction of ROS generation in mitochondria of human HCT-116 cells assessed as number of dead cells at 1 uM preincubated with MitoTEMPO for 1 hr followed by compound addition and measured after 16 hrs by Calcein-AM/EthD-1 staining based confocal microscope analysis; type: functional, cell-based; method in brief: as §3
HCT-116 [10] = assay: Induction of mitochondrial fission in human HCT-116 cells assessed as increase in DRP1 phosphorylation at S616 at 0.5 to 1 uM by immunoblotting analysis; type: functional, cell-based; conditions: dose 0.5-1 µM, time 8-24 hrs, TDE = time-dependent effect
Method in brief: (§4)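 Immunoblot in HCT116 cells: p-DRP1 S616, p-DRP1 S637, DRP1, Mitofusin1, Mitofusin2 and MFF over time (0, 8, 16, 24 h); p-DRP1 S616, S637, DRP1, Mitofusin1 and OPA at 0.5 and 1 μM. β-Actin loading control.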

HCT-116 [11] = assay: Induction of mitochondrial fission in human HCT-116 cells assessed as decrease in DRP1 phosphorylation at S637 at 0.5 to 1 uM by immunoblotting analysis; type: functional, cell-based; conditions: dose 0.5-1 µM, time 8-24 hrs, TDE = time-dependent effect; method in brief: as §4
HCT-116 [12] = assay: Induction of mitochondrial fusion in human HCT-116 cells assessed as change in Mitofusin level at 0.5 to 1 uM incubated for 8 to 24 hrs by immunoblotting analysis; type: functional, cell-based; conditions: dose 0.5-1 µM, time 8-24 hrs; method in brief: as §4
HCT-116 [13] = assay: Induction of mitochondrial fusion in human HCT-116 cells assessed as change in OPA1 level at 0.5 to 1 uM incubated for 8 to 24 hrs by immunoblotting analysis; type: functional, cell-based; conditions: dose 0.5-1 µM, time 8-24 hrs; method in brief: as §4
HCT-116 [14] = assay: Induction of mitochondrial fusion in human HCT-116 cells assessed as change in MFF level at 0.5 to 1 uM incubated for 8 to 24 hrs by immunoblotting analysis; type: functional, cell-based; conditions: dose 0.5-1 µM, time 8-24 hrs; method in brief: as §4
HCT-116 [15] = assay: Induction of ROS production in human HCT-116 cells assessed as deterioration of mitochondrial length and area at 1 uM incubated for 16 hrs in presence of CellLight Mitochondria-GFP by confocal microscopy analysis; type: functional, cell-based
Method in brief: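 HCT116 cells transfected with CellLight Mitochondria-GFP, treated 1 μM for 16 h; confocal images quantified for mitochondrial length and area.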

HCT-116 [16] = assay: Induction of mitochondrial fission in human HCT-116 cells assessed as appearance of mitochondrial puncta at 1 uM incubated for 14 hrs by Mitotracker Red staining based time-lapse microscopy analysis; type: functional, cell-based
Method in brief: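 Time-lapse microscopy with MitoTracker Red over 14 h of treatment in HCT116 cells; size of mitochondrial puncta measured as fission read-out.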

HCT-116 [17] = assay: Induction of ROS production in human HCT-116 cells assessed as altered mitochondrial architecture at 1 uM pretreated with NAC for 1 hr followed by compound addition and measured after 16 hrs by MitoTracker Deep Red staining based confocal microscopy analysis; type: functional, cell-based
Method in brief: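 HCT116 cells pretreated 1 h with or without 5 mM NAC, then 1 μM compound 16 h; MitoTracker Deep Red FM staining 30 min; confocal imaging of mitochondrial morphology with quantification.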

HCT-116 [18] = assay: Induction of mitochondrial fission in human HCT-116 cells assessed as increase in DRP1 phosphorylation at S616 at 1 uM preincubated with NAC for 1 hr followed by compound addition and measured after 16 hrs by immunoblotting analysis; type: functional, cell-based
Method in brief: (§5)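 Immunoblot of p-DRP1 S616 and p-DRP1 S637 in HCT116 cells pretreated 1 h with or without 5 mM NAC, then 1 μM compound 16 h.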

HCT-116 [19] = assay: Induction of mitochondrial fission in human HCT-116 cells assessed as decrease in DRP1 phosphorylation at S637 at 1 uM preincubated with NAC for 1 hr followed by compound addition and measured after 16 hrs by immunoblotting analysis; type: functional, cell-based; method in brief: as §5
HCT-116 [20] = assay: Induction of ROS generation in human HCT-116 cells at 1 uM preincubated for 16 hrs followed by Mdivi1 addition for 8 hrs by CellROX Red staining based confocal microscopy analysis; type: functional, cell-based
HCT-116 [21] = assay: Induction of mitochondrial membrane potential loss in human HCT-116 cells at 1 uM preincubated for 16 hrs followed by Mdivi1 addition and measured after 8 hrs by MitoTracker Deep Red staining based confocal microscopy analysis; type: functional, cell-based
Method in brief: (§6)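 HCT116 cells treated 1 μM for 16 h; DRP1 inhibited with 25 μM Mdivi-1 for 8 h. Staining 30 min with CellROX Red FM, MitoTracker Deep Red FM and LIVE/DEAD reagents; confocal imaging; mean fluorescence intensity from five fields.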

HCT-116 [22] = assay: Induction of apoptosis in human HCT-116 cells assessed as number of dead cells at 1 uM preincubated for 16 hrs followed by Mdivi1 addition and measured after 8 hrs by Calcein-AM/EthD-1 staining based confocal microscope analysis; type: functional, cell-based; method in brief: as §6
HCT-116 [23] = assay: Induction of apoptosis in human HCT-116 cells assessed as decrease in cleavage of caspase 3 at 1 uM preincubated for 16 hrs followed by Mdivi1 addition and measured after 8 hrs by immunoblotting analysis; type: functional, cell-based
Method in brief: (§7)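 HCT116 cells treated 1 μM for 16 h, post-treated with 25 μM Mdivi-1 for 8 h; immunoblot for cleaved caspase 3 and PARP1, β-actin loading control.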

HCT-116 [24] = assay: Induction of apoptosis in human HCT-116 cells assessed as decrease in cleavage of PARP at 1 uM preincubated for 16 hrs followed by Mdivi1 addition and measured after 8 hrs by immunoblotting analysis; type: functional, cell-based; method in brief: as §7
HCT-116 [25] = assay: Induction of apoptosis in human HCT-116 cells assessed as increase in JNK1 phosphorylation at 1 uM preincubated with NAC for 1 hr followed by compound addition and measured after 16 hrs by immunoblotting analysis; type: functional, cell-based
Method in brief: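 Immunoblot of p-JNK and JNK in HCT116 cells pretreated 1 h with or without 5 mM NAC before compound treatment; β-actin loading control.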

HCT-116 [26] = assay: Induction of apoptosis in human HCT-116 cells assessed as increase in JNK phosphorylation at 1 uM incubated for 16 hrs by immunoblotting analysis; type: functional, cell-based
Method in brief: (§8)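 Immunoblot of p-JNK, JNK, p-p38 and p38 in HCT116 cells after 1 μM compound for 16 h; β-actin loading control.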

HCT-116 [27] = assay: Induction of apoptosis in human HCT-116 cells assessed as increase in p-38 phosphorylation at 1 uM incubated for 16 hrs by immunoblotting analysis; type: functional, cell-based; method in brief: as §8
HCT-116 [28] = assay: Induction of apoptosis in human HCT-116 cells assessed as increase in JNK1 phosphorylation at 1 uM preincubated with selonsertib for 1 hr followed by compound addition and measured after 16 hrs by immunoblotting analysis; type: functional, cell-based
Method in brief: (§9)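 Immunoblot of p-JNK, p-p38 and p38 in HCT116 cells pretreated 1 h with or without 50 μM selonsertib before compound treatment; β-actin loading control.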

HCT-116 [29] = assay: Induction of apoptosis in human HCT-116 cells assessed as number of dead cells at 1 uM preincubated with selonsertib for 1 hr followed by compound addition and measured after 16 hrs by Calcein-AM/EthD-1 staining based confocal microscope analysis; type: functional, cell-based
HCT-116 [30] = assay: Induction of mitochondrial fission in human HCT-116 cells assessed as increase in DRP1 phosphorylation at S616 after 8 to 24 hrs by immunoblotting analysis; type: functional, cell-based; conditions: dose 0.5-1 µM, time 8-24 hrs; method in brief: as §4
HCT-116 [31] = assay: Induction of mitochondrial fission in human HCT-116 cells assessed as decrease in DRP1 phosphorylation at S637 after 8 to 24 hrs by immunoblotting analysis; type: functional, cell-based; conditions: dose 0.5-1 µM, time 8-24 hrs; method in brief: as §4
HCT-116 [32] = assay: Induction of apoptosis in human HCT-116 cells assessed as increase in p-38 phosphorylation at 1 uM preincubated with selonsertib for 1 hr followed by compound addition and measured after 16 hrs by immunoblotting analysis; type: functional, cell-based; method in brief: as §9

In the case of `C/C=C/C/C(C)=C\[C@H]1C/C=C/C=C/C[C@H](C)/C=C(\C)[C@@H](OC)C/C=C/CCC(=O)O1`, the IC50 at 16 h [1] is reported as 15.2 µM and the IC50 (HCT-116 [2]) is reported as 15.6 µM.

Work on `C/C=C/C/C(C)=C\[C@H]1C/C=C/C=C/C[C@H](C)/C=C/[C@@H](OC)C/C=C/[C@@H](O)CC(=O)O1` yielded an IC50 at 16 h [1] of 11.8 µM and an IC50 (HCT-116 [2]) of 7.1 µM.

With `C/C=C/C/C(C)=C\[C@H]1C/C=C/C=C/C[C@H](C)/C=C(\C)[C@@H](OC)CCC[C@@H](O)CC(=O)O1` the IC50 at 16 h [1] was 23.7 µM, the IC50 (HCT-116 [2]) was 0.1 µM and the Activity (HCT-116 [3]) was “Dose-Dependent Effect”. The Activity (HCT-116 [4]) was “Dose-Dependent Effect”, the Activity (HCT-116 [5]) was “Active” and the Activity (HCT-116 [6]) was “Active”. The Activity (HCT-116 [7]) was “Active”, the Activity (HCT-116 [8]) was “inactive” and the Activity (HCT-116 [9]) was “inactive”. For the same molecule, the Activity (HCT-116 [10]) was “Tde”, the Activity (HCT-116 [11]) was “Tde” and the Activity (HCT-116 [12]) was “inactive”. The Activity (HCT-116 [13]) was “inactive”, the Activity (HCT-116 [14]) was “inactive” and the Activity (HCT-116 [15]) was “Active”. The Activity (HCT-116 [16]) was “Active”, the Activity (HCT-116 [17]) was “inactive” and the Activity (HCT-116 [18]) was “inactive”. The Activity (HCT-116 [19]) was “inactive”, the Activity (HCT-116 [20]) was “inactive” and the Activity (HCT-116 [21]) was “inactive”. For the same molecule, the Activity (HCT-116 [22]) was “inactive”, the Activity (HCT-116 [23]) was “inactive” and the Activity (HCT-116 [24]) was “inactive”. For the same molecule, the Activity (HCT-116 [25]) was “inactive”, the Activity (HCT-116 [26]) was “Active” and the Activity (HCT-116 [27]) was “Active”. The Activity (HCT-116 [28]) was “inactive”, the Activity (HCT-116 [29]) was “inactive” and the Activity (HCT-116 [30]) was “Dose-Dependent Effect”. For the same molecule, the Activity (HCT-116 [31]) was “Dose-Dependent Effect” and the Activity (HCT-116 [32]) was “inactive”.

In the case of `C/C=C/C/C(C)=C\[C@H]1C/C=C/C=C/CC/C=C(\C)[C@@H](OC)C/C=C/[C@@H](O)CC(=O)O1`, the IC50 at 16 h [1] is reported as 12.5 µM and the IC50 (HCT-116 [2]) is reported as 6.8 µM.

For `C/C=C/C/C(C)=C\[C@H]1C/C=C/C=C/C[C@H](C)/C=C(\C)[C@@H](OC)C[C@@H](O)C[C@@H](O)CC(=O)O1`, the IC50 at 16 h [1] was 20.8 µM and the IC50 (HCT-116 [2]) was 0.1 µM.

`CO[C@H]1C/C=C/[C@@H](O)CC(=O)O[C@@H](c2ccc(C)cc2)C/C=C/C=C/C[C@H](C)/C=C/1C` showed an IC50 at 16 h [1] of 16.5 µM and an IC50 (HCT-116 [2]) of 7.8 µM.
